According to ChEMBL document CHEMBL1126553, “Antioxidant and neutrophil-inhibiting properties of new 2-O-methyl-6-(alkylthio)ascorbic acid derivatives” (J Med Chem, 1993):
Blank lines part the entries; values can stand above or below the molecule they belong to. Activity calls are given as the source filed them. The rule behind the calls is not given here.

Columns and labels:
Homo sapiens [1] = species on record: Homo sapiens; assay: Inhibitory effect on superoxide anion formation of fMLP-stimulated neutrophils at 1 uM by cytochrome c assay; Did not inhibit or weakly inhibited; assay type: functional
Rattus norvegicus [2] = species on record: Rattus norvegicus; assay: Inhibition of Fe(2+)/ADP-induced lipid peroxidation of rat liver microsomes; assay type: functional
How it was run: (§1)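 Wistar rat liver microsomes (1 mg/mL) in 50 mM potassium phosphate, pH 7.2, with 50 μM ADP and 5 μM […]. Compound or DMSO was preincubated at 25 °C (5 min per methods; legend says 3 min). Peroxidation was started with 1 mM NADPH. After 15 min, malondialdehyde was measured by thiobarbituric acid at 532 nm. Mean ± SEM, n = 3.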

Homo sapiens [3] = species on record: Homo sapiens; assay: Maximum inhibition of MLP-induced oxidative burst in a cell density of 2 x 10 e 6 cells/mL; assay type: functional
Homo sapiens [4] = species on record: Homo sapiens; assay: Inhibition of fMLP-induced oxidative burst in a cell density of 2 x 10 e 6 cells/mL; assay type: functional, cell-based
Homo sapiens [5] = species on record: Homo sapiens; assay: Inhibition of fMLP-induced secretion of lysozyme (azurophilic and specific granules); assay type: functional
Homo sapiens [6] = species on record: Homo sapiens; assay: Maximum Inhibition of fMLP-stimulated superoxide production in a cell density of 5 x 10 e 6 cells/mL; assay type: functional
Homo sapiens [7] = species on record: Homo sapiens; assay: Inhibition of fMLP-induced oxidative burst in a cell density of 5 x 10 e 5 cells/mL; assay type: functional, cell-based
Homo sapiens [8] = species on record: Homo sapiens; assay: Inhibitory effect on superoxide anion formation of fMLP-stimulated neutrophils at 1 uM by cytochrome c assay; assay type: functional
Homo sapiens [9] = species on record: Homo sapiens; assay: Inhibition of fMLP-induced secretion of beta-glucurodinase (azurophilic granules); assay type: functional
How it was run: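 Neutrophils at 5 × 10⁶/mL were primed with 5 μg/mL cytochalasin B (4 min, 37 °C), given compound in 0.1% DMSO for 3 min, then 100 nM fMLP for 15 min. Stopped on ice and pelleted. Supernatant β-glucuronidase was assayed with 4-methylumbelliferyl-β-D-glucuronide, pH 4.0, 15 min at 37 °C; fluorescence ex 365/em 460 nm. n = 3.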

[10] = Dissociation constant in aqueous system; assay type: physicochemical
Homo sapiens [11] = species on record: Homo sapiens; assay: Inhibition of fMLP-stimulated superoxide production in a cell density of 5 x 10 e 6 cells/mL; assay type: functional, cell-based
[12] = Dissociation constant in aqueous solution; assay type: physicochemical
Homo sapiens [13] = species on record: Homo sapiens; assay: Tested for inhibition of fMLP induced secretion of lysozyme from human neutrophil cells; Did not influence or inactive; assay type: functional, cell-based
Rattus norvegicus [14] = species on record: Rattus norvegicus; assay: Tested for inhibition of lipid peroxidation in rat liver microsomes; assay type: functional; how it was run: as §1

SMILES: CCCCCCCCSCC(O)C1OC(O)=C(OC)C1=O (stereo not drawn)
inhibition (Homo sapiens [1]): Did not inhibit or weakly inhibited

IC50 (Rattus norvegicus [2]): 2 µM
IC50 (Homo sapiens [4]): 1.25 µM
IC50 (Homo sapiens [5]): 2.5 µM
IC50 (Homo sapiens [7]): 0.6 µM
IC50 (Homo sapiens [9]): 7 µM
pKa [10]: 3.32
IC50 (Homo sapiens [11]): 3.7 µM
SMILES: CCCCCCCCCCCCCCCCSCC(O)C1OC(O)=C(OC)C1=O (stereo not drawn)
Max inhibition concentration (Homo sapiens [3]): 5 µM
Max inhibition concentration (Homo sapiens [6]): 10 µM
inhibition at 1 µM (Homo sapiens [8]): 80%

SMILES: CCCCCCCCCCCCCCCCSCC(O)C1OC(=O)C(OC)=C1OC (stereo not drawn)
inhibition (Homo sapiens [1]): Did not inhibit or weakly inhibited

pKa [12]: 7.7
SMILES: CCCCCCCCCCCCCCCCSCC(O)C1OC(=O)C(O)=C1OC (stereo not drawn)
inhibition (Homo sapiens [13]): inactive

SMILES: CCCCCCCCCCCCCCCCCCSCC(O)C1OC(O)=C(OC)C1=O (stereo not drawn)
inhibition at 1 µM (Homo sapiens [8]): 40%

SMILES: COC1=C(O)OC(C(O)CSc2ccccc2)C1=O (stereo not drawn)
inhibition (Homo sapiens [1]): Did not inhibit or weakly inhibited

IC50 (Rattus norvegicus [14]): 2.5 µM
SMILES: CCCCCCCCCCCCSCC(O)C1OC(O)=C(OC)C1=O (stereo not drawn)
inhibition (Homo sapiens [1]): Did not inhibit or weakly inhibited
